Source: PubChem BioAssay
Only some compounds are listed: those with a hit (about 1.5% of all), similar ones and a draw of the others.
RBBP9 inhibitor: human RBBP9 inhibitors, primary screen, biochemical, fluorescence polarization, FP-Rh probe, HTS. Serine hydrolase RBBP9 (Homo sapiens), O75884. recombinant RBBP9. inhibition, % at 7.94 µM. actives 0.2% (n = 220,000). AID 1515, 2009;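 active = inhibition above the campaign mean of all tested compounds plus 3 SD, cut at about 14% in these data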
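System: RBBP9 protein / Buffer or medium: Tris/NaCl buffer pH 8.0 with 0.1% Pluronic / Probe or stimulus: Serine-hydrolase probe FP-Rh, 375 nM pre-mixing / Dosing: 7.94 µM single dose, 0.794% DMSO / Times: enzyme-compound preincubation 30 min, then probe labeling 45 min, 25 °C / Technique: fluorescence polarization (mP), excitation 525 nm, emission 598 nm / Replication: singlicate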
PP1 inh: PP1-alpha phosphatase inhibitors, primary screen, counter-screen for PP5 inhibitor project, biochemical, fluorescence, OMFP substrate, single point; inhibition, % at 6.7 µM; purified PP1alpha; Serine/threonine-protein phosphatase PP1-alpha catalytic subunit (Homo sapiens), P62136; actives 0.9% (n = 320,000);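 active = inhibition above the mean inhibition of all tested compounds plus 3 SD, computed separately for each screening campaign, cut at about 15% in these data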
PKD1 inh: inhibitors of human PKD1 kinase, biochemical, fluorescence polarization; Serine/threonine-protein kinase D1 (Homo sapiens), Q15139; PKD1 kinase fluorescence polarization assay; inhibition, % (concentration not given with the values); actives 0.056% (n = 200,000); AID 797, 2007; in the data active = inhibition above about 50%
Target sequence (Q15139 whole entry, looked up): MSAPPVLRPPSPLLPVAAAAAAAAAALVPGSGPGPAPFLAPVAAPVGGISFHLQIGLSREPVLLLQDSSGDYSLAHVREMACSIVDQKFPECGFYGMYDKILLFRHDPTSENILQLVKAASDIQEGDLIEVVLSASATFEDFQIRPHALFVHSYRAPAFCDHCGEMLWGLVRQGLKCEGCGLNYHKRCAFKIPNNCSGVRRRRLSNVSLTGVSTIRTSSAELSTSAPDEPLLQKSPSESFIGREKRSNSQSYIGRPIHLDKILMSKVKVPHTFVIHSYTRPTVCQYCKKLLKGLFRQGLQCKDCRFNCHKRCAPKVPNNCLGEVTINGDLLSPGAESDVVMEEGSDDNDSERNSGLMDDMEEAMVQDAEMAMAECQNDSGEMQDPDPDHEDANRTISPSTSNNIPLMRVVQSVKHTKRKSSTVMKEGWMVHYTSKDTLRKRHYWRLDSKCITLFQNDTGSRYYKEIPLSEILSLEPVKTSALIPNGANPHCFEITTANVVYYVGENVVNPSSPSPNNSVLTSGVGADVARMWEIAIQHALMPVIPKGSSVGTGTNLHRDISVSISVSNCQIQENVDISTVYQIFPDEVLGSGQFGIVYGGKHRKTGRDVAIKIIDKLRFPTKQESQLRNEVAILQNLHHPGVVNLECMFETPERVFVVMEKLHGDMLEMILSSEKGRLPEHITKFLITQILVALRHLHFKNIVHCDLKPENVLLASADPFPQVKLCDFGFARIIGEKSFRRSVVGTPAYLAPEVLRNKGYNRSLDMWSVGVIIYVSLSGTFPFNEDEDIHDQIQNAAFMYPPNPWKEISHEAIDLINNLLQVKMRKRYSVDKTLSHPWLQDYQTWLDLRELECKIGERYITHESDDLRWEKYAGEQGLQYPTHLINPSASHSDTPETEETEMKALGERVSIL
PP5 inh: PP5 phosphatase inhibitors, primary screen, biochemical, fluorescence | inhibition, % at 6.7 µM | purified PP5c, OMFP substrate fluorescence | actives 0.18% (n = 320,000) | Serine/threonine-protein phosphatase 5 (Homo sapiens), P53041;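 active = inhibition above the campaign's mean inhibition across all tested compounds plus 3 SD, cut at about 9.5% in these data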
p97 ATPase inh: inhibitors of human p97 ATPase, primary screen, biochemical. AID 1481, 2009. actives 0.42% (n = 220,000). recombinant p97 ATPase, Kinase-Glo ATP luminescence, 3 h. inhibition, % at 8 µM; in the data active = inhibition above about 15%
Hsp70 act: Hsp70 transcriptional activators, primary screen, cell-based, HeLa, Hsp70 promoter luciferase, luminescence, 10 µM. HeLa Hsp70 promoter luciferase reporter; scaled: vehicle 0, proteasome-inhibitor control 100%. activation, % at 10 µM. actives 0.04% (n = 200,000);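 active = activation above the mean across all tested compounds plus 3 SD, cutoff set per campaign, cut at about 5.5% in these data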
PP1 confirm: PP1 phosphatase inhibitors, confirmation, biochemical, fluorescence, OMFP substrate, triplicate | shares compounds with PP1 inh | purified PP1alpha | inhibition, % at 6.7 µM | actives 52% (n = 1,900);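 active = mean PP1 inhibition above a set limit taken from the earlier primary screen, cut at about 15% in these data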
PP5 inh counter: PP5 phosphatase inhibition by PP1 hits, confirmation, counter-screen for PP1 inhibitor project, biochemical, fluorescence, triplicate; shares compounds with PP1 inh; purified PP5c, OMFP fluorescence; inhibition, % at 6.7 µM; actives 4% (n = 1,900); AID 2360, 2010;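 active = mean PP5 inhibition over triplicate wells above about 9.5% taken from the earlier PP1 screen, limit read from the data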
Of the large screens only hits and unclear results are named; the others gave an inactive call (follow-up assays come after a bar, where shown).

O=c1c(Cl)c(N/N=C/c2ccc(Cl)cc2)cnn1-c1ccccc1	PP1 inh 29 | PP1 confirm 21 | PP5 inh counter inactive
CCC(=O)NN1CCc2cc3ccc(C)cc3nc21	none (no result: RBBP9 inhibitor, PKD1 inh, p97 ATPase inh, Hsp70 act)
Cc1c(S(=O)(=O)NC2CCCCC2)c(=O)n(C)c(=O)n1C	none (no result: RBBP9 inhibitor, PKD1 inh, p97 ATPase inh, Hsp70 act)
COc1ccc(-c2csc(NC(=O)c3ccccc3NS(=O)(=O)c3ccc(F)c(F)c3)n2)cc1	PP1 inh 27, PP5 inh 12 | PP1 confirm 24 | PP5 inh counter inactive
CC1=NN(c2nc3ccccc3[nH]2)C(=O)/C1=C/N(C)C	PP1 inh 23 | PP1 confirm inactive | PP5 inh counter inactive
COc1cnc(-c2ccccn2)nc1Oc1ccc(Cl)c2ccccc12	PP1 inh 50 | PP1 confirm 43 | PP5 inh counter inactive
O=C(N/N=C/c1ccc(O)cc1O)c1ccc(NC(=O)C2CCCCC2)cc1	PP1 inh 50 (no result: RBBP9 inhibitor, PKD1 inh, p97 ATPase inh, Hsp70 act) | PP1 confirm 36 | PP5 inh counter inactive
COc1cnc(-c2ccccn2)nc1NC(C)C	none
COc1ccc(NC(=O)C2(c3ccc(NC(=O)c4ccc(OC(C)=O)cc4)cc3)CCCC2)cc1	PP1 inh 18 | PP1 confirm 24 | PP5 inh counter inactive
O=C(NCCCCc1ccccc1)C12CN(Cc3ccccc3)CC1C(c1cccc([N+](=O)[O-])c1)=NO2 (stereo unspecified)	PP1 inh 24 | PP1 confirm inactive | PP5 inh counter inactive
Oc1ccc2ccccc2c1/C=N/c1nccs1	none
COc1cccc(/C=N/Nc2ccc([N+](=O)[O-])cn2)c1O	PP1 inh 34 (no result: RBBP9 inhibitor, PKD1 inh, p97 ATPase inh, Hsp70 act) | PP1 confirm 24 | PP5 inh counter inactive
CCOc1ccc2nc(NC3=NC(c4ccc(OC)cc4)CC(=O)N3)nc(C)c2c1 (stereo unspecified)	PP1 inh 39 | PP1 confirm inactive | PP5 inh counter inactive
CCOc1ccc(NC(=O)CN(C)C(=O)Cn2c(=O)oc3ccccc32)cc1OCC	PP1 inh 41 (no result: RBBP9 inhibitor, PKD1 inh, p97 ATPase inh, Hsp70 act) | PP1 confirm inactive | PP5 inh counter inactive
CSCCC(NC(=O)c1ccco1)C(=O)OCc1cc([N+](=O)[O-])cc2c1OCOC2 (stereo unspecified)	none
Cc1nnc(N/N=C/c2ccc(-c3ccccc3F)o2)n1N	none
CC1=C(C(=O)Nc2ccccc2)C(c2ccc(C)cc2)N=C(Nc2nc3ccccc3o2)N1 (stereo unspecified)	PP1 inh 23 | PP1 confirm 25 | PP5 inh counter inactive
O=C1C(Cc2ccccc2)Nc2ncnc(N3CCc4ccccc4C3)c2N1Cc1ccc(Br)cc1 (stereo unspecified)	PP1 inh 20 (no result: RBBP9 inhibitor, PKD1 inh, p97 ATPase inh, Hsp70 act) | PP1 confirm inactive | PP5 inh counter inactive
COc1ccc(NC(=O)CSc2nc(O)cc(=O)n2-c2ccc(OC)cc2)cc1	PP1 inh 19 (no result: RBBP9 inhibitor, PKD1 inh, p97 ATPase inh, Hsp70 act) | PP1 confirm inactive | PP5 inh counter inactive
Cc1ccc(-n2[nH]c(C)c(CCC#N)c2=O)cc1	none
COCCNC(=O)Cn1nc(-c2ccccc2C)ccc1=O	none (no result: RBBP9 inhibitor, PKD1 inh, p97 ATPase inh, Hsp70 act)
CC(=O)Nc1cc(Br)ccc1O	none
N#C/C(=C/c1cn(-c2ccccc2)nc1-c1cccc(S(=O)(=O)N2CCOCC2)c1)C(=O)NCc1ccco1	none
COc1ccc(NC(=O)CSc2nc3nc(C)cc(C)c3c(=O)[nH]2)cc1	PP1 inh 77 (no result: RBBP9 inhibitor, PKD1 inh, p97 ATPase inh, Hsp70 act) | PP1 confirm inactive | PP5 inh counter inactive
COc1cnc(-c2ccccn2)nc1Oc1ccccc1Cl	PP1 inh 30 | PP1 confirm 38 | PP5 inh counter inactive
COc1ccc(-c2c[n+]3c4n2CCCCC4=C(c2ccc(Br)cc2)C3)cc1	PP1 inh 33 | PP1 confirm inactive | PP5 inh counter inactive
COc1cnc(-c2ccccn2)nc1Oc1ccc(F)cc1F	PP1 inh 21 | PP1 confirm 23 | PP5 inh counter inactive
COc1ccc(CCNC(=O)C/C(C)=N/NC(=O)c2ccc([N+](=O)[O-])cc2Cl)cc1OC	none (no result: RBBP9 inhibitor, PKD1 inh, p97 ATPase inh, Hsp70 act)
CN1c2cccc3cccc(c23)N(C)C1(C)C	none
O=c1cc(-c2ccccc2)[nH]c2nc3ccccc3n12	none
COC(=O)CCC(=O)OC1(C)C(=O)C2=CN(c3ccccc3)C(c3ccc(OC)cc3)=CC2=C(Br)C1=O (stereo unspecified)	PP1 inh 22 (no result: RBBP9 inhibitor, PKD1 inh, p97 ATPase inh, Hsp70 act) | PP1 confirm inactive | PP5 inh counter 25
Cc1ccc(S(=O)(=O)Nc2cccnc2)cc1C	none (no result: RBBP9 inhibitor, PKD1 inh, p97 ATPase inh, Hsp70 act)
CCOC(=O)C1=C(CSc2nc3ccccc3s2)NC(=O)NC1c1cc(C)ccc1C (stereo unspecified)	PP1 inh 23 | PP1 confirm inactive | PP5 inh counter inactive
COc1cc2c(cc1OC)CN(c1nc(CN3CCOCC3)nc3sc4c(c13)CCCC4)CC2	none
O=C(Nc1ccc(N2CCCC2)cc1)c1cc2ccccc2o1	PP1 inh 33 (no result: RBBP9 inhibitor, PKD1 inh, p97 ATPase inh, Hsp70 act) | PP1 confirm inactive | PP5 inh counter inactive
Cc1csc2c(=O)sc(NC(=O)c3ccc(F)cc3)nc12	none (no result: PKD1 inh, Hsp70 act)
Cc1cc(/C=C\c2ccc3cc(N(C)C)ccc3[n+]2C)c(C)n1-c1ccccc1	PP1 inh 34 (no result: RBBP9 inhibitor, PKD1 inh, p97 ATPase inh, Hsp70 act) | PP1 confirm inactive | PP5 inh counter inactive
C=CCn1c(SCC(=O)Nc2sccc2C#N)nc2sc(C)c(C)c2c1=O	PP1 inh 27 | PP1 confirm 31 | PP5 inh counter inactive
Cc1cc(CC(=O)O)n(C)c1C(=O)c1ccc(Cl)cc1	none (no result: RBBP9 inhibitor, PKD1 inh, p97 ATPase inh, Hsp70 act)
C[n+]1c(/C=C/c2ccc(O)cc2)ccc2ccccc21	none (no result: RBBP9 inhibitor, PKD1 inh, p97 ATPase inh, Hsp70 act)
Cc1ccc(CNS(=O)(=O)c2c(C(=O)N3CCCCCC3)c(C)n(C)c2C)cc1	none (no result: RBBP9 inhibitor, PKD1 inh, p97 ATPase inh, Hsp70 act)
Nc1c(N2CCOCC2)cc(Cl)c2nonc12	none
COc1ccc(N=c2scc(C)n2CCCN2CCCC2=O)cc1	none
Cc1cccc(N2CCN(C(=O)CC(NC(=O)c3ccccc3)c3ccccc3)CC2C)c1 (stereo unspecified)	PP1 inh 20 | PP1 confirm inactive | PP5 inh counter inactive
COc1cccc(/C=N/NC(=O)C(=O)N2CCCC2)c1O	none
